Reference: ChEMBL document CHEMBL3351385, “Synthesis and preliminary mechanistic evaluation of 5-(p-tolyl)-1-(quinolin-2-yl)pyrazole-3-carboxylic acid amides with potent antiproliferative activity on human cancer cell lines” (Eur J Med Chem, 2014)
The source made the active and inactive calls. No cut-off for these calls is given here.

Columns and labels:
[1] = system: MCF7; assay: Cytotoxicity against human MCF7 cells after 72 hrs by SRB assay; assay type: functional, cell-based; settings: MCF7, 72 h
Outline: (§1)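 Cells kept in DMEM with 10% FCS and penicillin/streptomycin at 37°C, 5% CO2. 2000–3000 cells/well were seeded, and medium was refreshed the next day. DMSO solutions were added over 2.5–40 µM with matched DMSO-only controls for 72 h. Cells were then TCA-fixed, stained with 0.4% SRB in 1% acetic acid, solubilized in 10 mM Tris pH 8 and read at 515 nm. Data were normalized to DMSO wells and expressed as mean ±SD.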

[2] = Cytotoxicity against human HCT116 cells after 72 hrs by SRB assay; assay type: functional, cell-based; settings: HCT-116, 72 h; outline: as §1
[3] = Cytotoxicity against human HuH7 cells after 72 hrs by SRB assay; assay type: functional, cell-based; settings: Huh-7, 72 h; outline: as §1
[4] = Induction of cell cycle arrest in human Mahlavu cells assessed as accumulation at S phase at cytotoxic IC50 level after 48 hrs by propidium iodide staining based FACS method; assay type: functional
[5] = Induction of cell cycle arrest in human Mahlavu cells assessed as accumulation at G2/M phase at cytotoxic IC50 level after 48 hrs by propidium iodide staining based FACS method; assay type: functional
[6] = Induction of cell cycle arrest in human HuH7 cells assessed as accumulation at G2/M phase at cytotoxic IC50 level after 48 hrs by propidium iodide staining based FACS method; assay type: functional, Huh-7
Outline: (§2)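 Huh7 cells were seeded at 150,000–300,000 per 100-mm dish and left 24 h. […] Cells were stained with a propidium iodide-containing cell cycle reagent, and subG1, G0/G1, S and G2/M fractions were scored by flow cytometry.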

[7] = Induction of cell cycle arrest in human HuH7 cells assessed as accumulation at S phase at cytotoxic IC50 level after 48 hrs by propidium iodide staining based FACS method; assay type: functional, Huh-7; outline: as §2
[8] = system: Huh-7; assay: Induction of autophagy in human HuH7 cells assessed as increase in LC3-2 formation at cytotoxic IC50 level after 72 hrs by Western blotting method; assay type: functional, cell-based
[9] = system: Huh-7; assay: Induction of cell death in human HuH7 cells assessed as nuclear condensation at cytotoxic IC50 level after 72 hrs by Hoechst 33258 staining based […]; assay type: functional
Outline: (§3)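 Cells were washed in cold PBS, fixed 10 min in cold methanol and stained with Hoechst 33258 at 3 µg/mL for 5 min in the dark. Nuclear condensation and fragmentation were examined by fluorescence microscopy at 40×.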

[10] = Induction of cell cycle arrest in human Mahlavu cells assessed as accumulation at G0/G1 phase at cytotoxic IC50 level after 48 hrs by propidium iodide staining based FACS method; assay type: functional
[11] = system: Huh-7; assay: Induction of cell death in human HuH7 cells assessed as induction of intracytoplasmic vacuoles at cytotoxic IC50 level after 72 hrs by inverted light microscopy; assay type: functional, cell-based
Outline: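 They were viewed under an inverted light microscope at 20× for death morphology, including intracytoplasmic vacuoles.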

[12] = system: Huh-7; assay: Induction of cell death in human HuH7 cells assessed as DNA fragmentation at cytotoxic IC50 level after 72 hrs by Hoechst 33258 staining based […]; assay type: functional; outline: as §3
[13] = Induction of cell cycle arrest in human HuH7 cells assessed as accumulation at G0/G1 phase at cytotoxic IC50 level after 48 hrs by propidium iodide staining based FACS method; assay type: functional, Huh-7; outline: as §2

SMILES | IC50 [1] [µM] | IC50 [2] [µM] | IC50 [3] [µM] | also measured
Cc1ccc(-c2cc(C(=O)N3CCN(c4ncccc4C(F)(F)F)CC3)nn2-c2ccc3ccccc3n2)cc1 | 5.8 | 9.7 | 12.7 | –
Cc1ccc(-c2cc(C(=O)NCc3cccnc3)nn2-c2ccc3ccccc3n2)cc1 | 19 | 11.2 | 14.1 | Activity [4]: 14%; Activity [5]: 28.5%; Activity [6]: 32.3%; Activity [7]: 10.5%; Activity [8]: Active; Activity [9]: Active; Activity [10]: 56.1%; Activity [11]: Active; Activity [12]: Active; Activity [13]: 56.1%
COc1ncccc1NC(=O)c1cc(-c2ccc(C)cc2)n(-c2ccc3ccccc3n2)n1 | 30.2 | 15.7 | 7.9 | –
Cc1ccc(-c2cc(C(=O)N3CCN(c4ccncc4)CC3)nn2-c2ccc3ccccc3n2)cc1 | 4.7 | 7.1 | 7.8 | Activity [4]: 17%; Activity [5]: 24.4%; Activity [6]: 33%; Activity [7]: 7.2%; Activity [8]: Active; Activity [9]: Active; Activity [10]: 52.9%; Activity [11]: Active; Activity [12]: Active; Activity [13]: 57.2%
Cc1ccc(-c2cc(C(=O)Nc3ccncc3Br)nn2-c2ccc3ccccc3n2)cc1 | 11 | 15.5 | 13.1 | –
Cc1ccc(-c2cc(C(=O)Nc3ccncc3)nn2-c2ccc3ccccc3n2)cc1 | 15.4 | 8.1 | 8 | –
Cc1ccc(-c2cc(C(=O)N3CCN(c4c(Cl)cncc4Cl)CC3)nn2-c2ccc3ccccc3n2)cc1 | 9.7 | 4.8 | 4.6 | –
Cc1ccc(-c2cc(C(=O)N3CCN(c4ncc(C(F)(F)F)cc4Cl)CC3)nn2-c2ccc3ccccc3n2)cc1 | 48 | 13.3 | 8 | –
Cc1ccc(-c2cc(C(=O)N3CCN(c4ccccn4)CC3)nn2-c2ccc3ccccc3n2)cc1 | 12 | 5.1 | 4.8 | –
Cc1ccc(-c2cc(C(=O)N3CCN(c4cccc(C(F)(F)F)n4)CC3)nn2-c2ccc3ccccc3n2)cc1 | 11.4 | 9.4 | 10.2 | –
CC[C@@]1(O)C(=O)OCc2c1cc1n(c2=O)Cc2cc3ccccc3nc2-1 [CAMPTOTHECIN] | 0.0006 | 0.00015 | 0.004 | –
Cc1ccc(-c2cc(C(=O)Nc3ccc(Cl)nc3Cl)nn2-c2ccc3ccccc3n2)cc1 | 12.7 | 7.9 | 14 | –
Cc1ccc(-c2cc(C(=O)N3CCN(c4ccc(C(F)(F)F)cn4)CC3)nn2-c2ccc3ccccc3n2)cc1 | 44.7 | 17 | 20.9 | –
Cc1ccc(-c2cc(C(=O)N3CCN(c4ncccc4C#N)CC3)nn2-c2ccc3ccccc3n2)cc1 | 79.5 | 39.4 | 21.5 | –
Cc1ccc(-c2cc(C(=O)Nc3ncc(Br)cc3Br)nn2-c2ccc3ccccc3n2)cc1 | 16.9 | 9.6 | 11.5 | –
